A short description of the data set: Toxicity liver stage against HepG2, at 10uM. The note with it: human, HepG2-A16-CD81EGFP cells; read-out: INHIBITION
The class given is cell-based. More on the design: test concentration 10 uM, cell line HepG2-A16-CD81EGFP. The gist of the method:
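Uninfected HepG2-A16-CD81EGFP cells, 3 × 10^3 per well, 1536-well, plated on prespotted compound at 10 μM final, parasite-free screening media added to match infected plates; puromycin 10 μM positive, DMSO 0.5% negative; run in parallel with 48 h PbLuc assay at 37 °C, 5% CO2; viability by CellTiter-Glo luminescence, normalized to controls.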

Turning to `CC(=O)N1CCC(c2cc3c(ncn3C)c(-c3cnn(C)c3)n2)CC1`, the cytotoxicity at 10 µM is 0.472%.

On to `CC(C)c1ccc(O)c(C(=O)NCc2nncn2C)c1`, for which the cytotoxicity at 10 µM is -3%.

Take `Cc1nc(CN2CCO[C@@H]3CN(C(=O)CC4CC4)CC[C@@H]3C2)cs1`: the cytotoxicity at 10 µM was 3.79%.

With `Cn1ccc(C(=O)N2CCC3(CCN3c3ncccn3)C2)n1` (configuration not stated), the cytotoxicity at 10 µM amounted to 9.41%.

Consider `CCOc1ccc(C(=O)N2CCCS2(=O)=O)cc1OC`, for which the cytotoxicity at 10 µM is -7.42%.

On to `COCCN1CCO[C@@H]2CN(Cc3ccc(C)s3)C[C@@H]2C1`, for which the cytotoxicity at 10 µM was -8.81%.

Turning to `COc1ccc(OC)c(CNCc2ccnc(N3CCCCC3)c2)c1`, the cytotoxicity at 10 µM turned out to be 0.25%.

In the case of `O=C(CSc1nnc(N2CCOCC2)s1)NC(=O)Nc1ccccc1`, the cytotoxicity at 10 µM came to 4.44%.

`O=C(NCC1CCS(=O)(=O)C1)N1CCN(c2cnccn2)CC1` (configuration not stated): the cytotoxicity at 10 µM was -7.21%.

With `Cc1noc(C2CCCN(C(=O)c3ccc(Br)o3)C2)n1` (configuration not stated), the cytotoxicity at 10 µM stood at 1.73%.

Take `CC(C)NC(=O)Nc1ccc(CNCc2ccc(OC(F)F)cc2)cc1`: the cytotoxicity at 10 µM was -3.95%.

In the case of `Cc1ccc(Nc2nccc(C3CN(CC(N)=O)C3)n2)nc1`, the cytotoxicity at 10 µM is -1.91%.

Turning to `CCCS(=O)(=O)N1C[C@@H]2COC[C@]2(CN2CCOCC2)C1`, the cytotoxicity at 10 µM was 1.86%.

In the case of `Cc1cc(C)n(-c2cncc(NCCNC(=O)C(C)(C)C)n2)n1`, the cytotoxicity at 10 µM turned out to be 1.36%.

As for `O=C(CCNS(=O)(=O)c1ccccc1)NCc1ccoc1`, the cytotoxicity at 10 µM was -0.886%.

In the case of `Cc1ccc2cccc(S(=O)(=O)N(C)C3CCCN(C)C3)c2n1` (configuration not stated), the cytotoxicity at 10 µM is 1.5%.

Take `COc1cc(CNCC2CN(C3CC3)CCO2)cc(OC)c1` (configuration not stated): the cytotoxicity at 10 µM is -24.3%.

As to `COc1ccc(C(O)CNC(=O)Cn2ccc(=O)n(C)c2=O)cc1` (configuration not stated), the cytotoxicity at 10 µM was found to be 6.45%.

For `COCc1ncn2c1CN(S(=O)(=O)c1cccs1)CCC2`, the cytotoxicity at 10 µM worked out at 6.82%.

As to `CC(=O)NCCc1cc(N2CCN(C(C)=O)CC2)nc(C2CC2)n1`, the cytotoxicity at 10 µM was found to be 2.24%.

On to `c1ccc2c3c([nH]c2c1)C(c1nn[nH]n1)CCC3` (configuration not stated), for which the cytotoxicity at 10 µM was -7.23%.

As for `CC1(C)CNC(=O)c2nc(CCN3CCCCC3CO)[nH]c2C1` (configuration not stated), the cytotoxicity at 10 µM was -3.24%.

On to `CSc1ccc(NS(=O)(=O)c2cnn(C)c2)cn1`, for which the cytotoxicity at 10 µM is -4.69%.

As to `CC(C#N)CNC(=O)Nc1ccc(-c2ccc[nH]2)cc1` (configuration not stated), the cytotoxicity at 10 µM is 1.2%.

With `COc1ccc(O[C@H]2COCCN(Cc3cccc4c3OCO4)C2)cc1`, the cytotoxicity at 10 µM was found to be 0.375%.

On to `COCCn1cc(NCc2c[nH]nc2C(C)(C)C)cn1`, for which the cytotoxicity at 10 µM was -2.35%.

Regarding `CN(C(=O)c1ccccc1NCC(=O)O)C(C1CC1)C1CC1`, the cytotoxicity at 10 µM was found to be 1.73%.

With `CCN(CC1CCOC1)C(=O)NCc1nnc2n1CCC2` (configuration not stated), the cytotoxicity at 10 µM was 13.6%.

As to `Cc1ccc2c(c1C)OCC2NCc1ccc(C#N)cc1` (configuration not stated), the cytotoxicity at 10 µM was 25.8%.

For `Cc1nc(C)c(CN2CCOC(Cc3ccccc3Cl)C2)nc1C` (configuration not stated), the cytotoxicity at 10 µM came to 5.32%.

Regarding `CCn1ccnc1CN1C[C@@H](CN2CCCC2)[C@@H](CO)C1`, the cytotoxicity at 10 µM is -9.96%.

As for `COc1ccc(CN2CCn3cc(CN4CCCCC4)nc3C2)cc1`, the cytotoxicity at 10 µM was determined as 4.7%.

Turning to `c1cnc2c(c1)cc([C@@H]1CCCO1)n2CCN1CCCCC1`, the cytotoxicity at 10 µM is -25.9%.

Consider `CC(C)N1[C@H](CN2CCCC2)C[C@@H]2CN(C(=O)c3ccoc3)CC[C@@H]21`, for which the cytotoxicity at 10 µM was -135%.

Turning to `CC(C)c1nn(C)c(Cl)c1CNC1CCOc2ccccc21` (configuration not stated), the cytotoxicity at 10 µM worked out at 53.2%.

Regarding `CSc1ccc(CN(CCO)C(=O)CCOc2ccccc2)cc1`, the cytotoxicity at 10 µM is 2.08%.

As for `CC(C)Nc1nc2c(c(NC3CC3)n1)CN(C(=O)c1ccnnc1)CC2`, the cytotoxicity at 10 µM is -0.449%.

Turning to `Cn1ccnc1COc1ccc(CSc2nnnn2C2CC2)cc1`, the cytotoxicity at 10 µM is -0.146%.

As to `NC(=O)C1CCN(C(=O)NCc2csc(Br)c2)CC1`, the cytotoxicity at 10 µM was -18%.

For the molecule `O=C(C1NCCc2[nH]cnc21)N1CCC2(C=Cc3ccccc32)CC1` (configuration not stated), the cytotoxicity at 10 µM is 5.19%.

For the molecule `COc1ccc2cc(C(=O)NCCNc3ccc(C)nn3)[nH]c2c1`, the cytotoxicity at 10 µM was -3.09%.

Turning to `CC(C)OCCC1CCCCN1S(N)(=O)=O` (configuration not stated), the cytotoxicity at 10 µM turned out to be 7.36%.

With `O=S1(=O)COCCN1CCOc1ccc(F)cc1`, the cytotoxicity at 10 µM was -0.505%.

For `COCC(C)N(Cc1ccccc1OC)C(=O)c1cc(C)[nH]c(=O)c1` (configuration not stated), the cytotoxicity at 10 µM is -3.73%.

Consider `O=C(NCC(O)(c1ccco1)C1CC1)c1c(F)cccc1Cl` (configuration not stated), for which the cytotoxicity at 10 µM is -2.69%.

For `Cc1oc(-c2ccsc2)nc1CC(=O)NCCS(C)(=O)=O`, the cytotoxicity at 10 µM is -8.6%.

For `CCC(CNC(=O)NC1CCN(C)CC1)Oc1ccccc1Cl` (configuration not stated), the cytotoxicity at 10 µM stood at 5.47%.

Regarding `COCc1cc(CNC(=O)c2c(C)cc(C)[nH]c2=O)n[nH]1`, the cytotoxicity at 10 µM is -4.69%.

In the case of `Cc1ccccc1CN(CCN(C)C)Cc1ccc(O)c(C(=O)O)c1`, the cytotoxicity at 10 µM was found to be 0.935%.

Consider `Cc1cc(C(=O)N2CCc3nnc(N)cc3C2)c(C)n1-c1cccnc1`, for which the cytotoxicity at 10 µM was -1.25%.

As for `COCC(=O)N1CCN(C(C)c2ncc(-c3ccccc3)o2)CC1` (configuration not stated), the cytotoxicity at 10 µM turned out to be 5.66%.

Take `CN(C)C(=O)[C@@H]1C[C@@H]2CCN(Cc3ccncc3)C[C@@H]2O1`: the cytotoxicity at 10 µM amounted to 6.36%.

As for `O=S(=O)(Cc1ccc(F)cc1F)NCCOc1cccnc1`, the cytotoxicity at 10 µM is -45.9%.

As for `CC(NC(=O)NC1CCN(Cc2ccccc2)CC1)c1nncn1C` (configuration not stated), the cytotoxicity at 10 µM was -12.5%.

For `CC(C)N(C)CCC(=O)N1CCCC(c2ccc(C(=O)O)cc2)C1` (configuration not stated), the cytotoxicity at 10 µM was -4.1%.

Take `c1cnnc(N2CCC(c3nnc(Cn4ccnc4)n3C3CC3)CC2)c1`: the cytotoxicity at 10 µM was 6.71%.

Take `O=C1CCCc2[nH]c(=O)c(C(=O)N(Cc3ccsc3)C3CC3)cc21`: the cytotoxicity at 10 µM was -10.8%.

On to `CCC(C)(CNC(=O)c1ccon1)NC(=O)c1ccon1` (configuration not stated), for which the cytotoxicity at 10 µM is -0.903%.

With `COCCN1Cc2ccnn2CC(COCc2cccnc2)C1` (configuration not stated), the cytotoxicity at 10 µM is -131%.

For `O=C(NC1CCc2[nH]c(=O)ccc2C1)C1CCOCC1` (configuration not stated), the cytotoxicity at 10 µM amounted to 1.42%.

As to `CN(C)[C@@H]1CN(Cc2ccccn2)C[C@H]1c1cn(C)c2ccccc12`, the cytotoxicity at 10 µM was -0.73%.

In the case of `Cc1cc(C)n(C2CN(CC(=O)NC3CCS(=O)(=O)C3)C2)n1` (configuration not stated), the cytotoxicity at 10 µM is -9.41%.

Take `O=C(COCCOc1ccccc1)Nc1ccnn1CC1CCOC1` (configuration not stated): the cytotoxicity at 10 µM is 1.88%.

Turning to `O=C(NC1CCCCC1)[C@H]1CNC[C@@H](COc2cccnc2)C1`, the cytotoxicity at 10 µM is -8.98%.

In the case of `Cc1cccc(-c2noc(CN3CCC(N4CCNC4=O)CC3)n2)c1`, the cytotoxicity at 10 µM came out at 5.34%.

As for `c1cncc(CNc2ccccc2-c2nn[nH]n2)c1`, the cytotoxicity at 10 µM is 9.35%.

Take `Cc1ccc(NCc2ccccc2C#N)cc1-n1cnnn1`: the cytotoxicity at 10 µM amounted to 4.25%.

For the molecule `COC(=O)c1cccc2nc([C@H]3CCN(Cc4ccccc4)C3)oc12`, the cytotoxicity at 10 µM was determined as 6.06%.

As to `COc1ccc(C(=O)NC2CCN(c3ncccn3)CC2)cc1F`, the cytotoxicity at 10 µM was -17.8%.

As to `Cc1cc(C(=O)N2CCC3(CC2)CN(CCN(C)C)C(=O)O3)nc(C)n1`, the cytotoxicity at 10 µM amounted to 2.92%.

In the case of `Cc1ccc(-c2cc(C(=O)NC(C)C(=O)N3CCCCC3)on2)cc1` (configuration not stated), the cytotoxicity at 10 µM was -7.17%.

Regarding `O=C(NC1CC1)C1CCN(c2snc3ccccc23)CC1`, the cytotoxicity at 10 µM is -5.43%.

In the case of `Cc1cc(C(=O)N2C[C@@H]3COC[C@]3(CN(C)C)C2)c(C)o1`, the cytotoxicity at 10 µM is -131%.

With `COc1cccc(CN(C)CCCn2cnc3c(N)ncnc32)c1`, the cytotoxicity at 10 µM was -2.63%.

As to `Cn1ncc2c(N3CCC3)nc(-c3ccncc3)nc21`, the cytotoxicity at 10 µM was 11.8%.

For the molecule `O=C(NCc1ccccc1CO)Nc1ccc2c(c1)CCO2`, the cytotoxicity at 10 µM came out at 11.4%.

With `Cc1nn(C)c2c(NCCCn3cccn3)ncnc12`, the cytotoxicity at 10 µM was -0.472%.

Consider `CC(C)(C)CC(=O)Nc1ncn(CC(=O)NCc2ccccc2)n1`, for which the cytotoxicity at 10 µM was -3.38%.

Turning to `CCCS(=O)(=O)NC(=O)c1sc(C2CCCC2)nc1C`, the cytotoxicity at 10 µM was 0.521%.

Regarding `CC(NC(=O)N(C)CCCOc1ccccc1)c1nncn1C` (configuration not stated), the cytotoxicity at 10 µM was -5.4%.

`Cc1ccc(CNC(=O)c2cc(CN3CCC(O)CC3)on2)s1`: the cytotoxicity at 10 µM is -48.5%.

With `CCCn1nnnc1CN(C)C(C)c1ccc(C)cc1` (configuration not stated), the cytotoxicity at 10 µM is -3.21%.

As for `Cc1csc(N2CCCN(CCC(=O)NC(N)=O)CC2)n1`, the cytotoxicity at 10 µM is -24.2%.

Take `Cc1cnn(CC2CN(Cc3nnc(C(C)C)o3)CCO2)c1` (configuration not stated): the cytotoxicity at 10 µM is -2.55%.

As to `C=C(C)CN1CCN(Cc2nccn2C)C(C)C1` (configuration not stated), the cytotoxicity at 10 µM is -14.6%.

Take `O=S(=O)(c1ccccc1Cl)N1CCc2nc(C3CCNCC3)ncc2C1`: the cytotoxicity at 10 µM was determined as 14.2%.

Turning to `CC(=O)c1ccc(OCC(C)O)cc1O` (configuration not stated), the cytotoxicity at 10 µM was -8.02%.

Consider `O=C(CCc1ccc(Br)cc1F)NS(=O)(=O)c1ccc2c(c1)OCCO2`, for which the cytotoxicity at 10 µM turned out to be 2.48%.

For `CNC(=O)c1cccc(Nc2cnn(C)c2)c1`, the cytotoxicity at 10 µM stood at 6.77%.

For the molecule `Cc1cc2c(c(-c3cnccn3)c1)OC(CN)C2` (configuration not stated), the cytotoxicity at 10 µM was -5.13%.

In the case of `O=C(COc1coc(CN2CCOCC2)cc1=O)Nc1ccccc1F`, the cytotoxicity at 10 µM was -10.7%.

Consider `CN1[C@@H](C(=O)NCC2CC2)C[C@H]2CN(Cc3ccsc3)C[C@H]21`, for which the cytotoxicity at 10 µM is -0.213%.

For the molecule `CC1=CC[C@@H]2CN(C(=O)c3ccc(-c4nnn(C)n4)cc3)C[C@@H]2C1`, the cytotoxicity at 10 µM turned out to be 7.16%.

Turning to `COCCCC(=O)N(CCC(=O)O)Cc1ccc(F)c(F)c1`, the cytotoxicity at 10 µM stood at 4.91%.

For the molecule `CC(C)n1cnnc1CN(C)Cc1cnc(-c2ccco2)nc1`, the cytotoxicity at 10 µM was 10.8%.

As to `Cc1cccc(OCc2nnc(SCC3CCCN(C)C3)o2)c1` (configuration not stated), the cytotoxicity at 10 µM was -2.8%.

Consider `CCc1cc(CN(C)Cc2nc(-c3sccc3C)oc2C)on1`, for which the cytotoxicity at 10 µM is -3.81%.
